According to ChEMBL document CHEMBL3751694, “1-Piperazinylphthalazines as potential VEGFR-2 inhibitors and anticancer agents: Synthesis and in vitro biological evaluation” (Eur J Med Chem, 2016):

Legend:
Assay type in all cases: functional
[1] = Growth inhibition of human BT549 cells at 10 uM after 48 hrs by SRB method; settings: BT-549, 48 h, read-out: GI
Method in brief: (§1)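 NCI 56-line primary screen at a single 10^-5 M concentration. Cells grown in RPMI 1640 with 5% FBS and 2 mM L-glutamine, plated at 5000–40,000 cells/well, then preincubated for 24 h. Exposure was 48 h at 37 °C and 5% CO2. Adherent cells were fixed with cold TCA at 10% final, suspension cells at 16%. Staining used 0.4% SRB, read at 515 nm. Results are % growth inhibition relative to control.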

MCF7 = assay: Growth inhibition of human MCF7 cells at 10 uM after 48 hrs by SRB method; settings: MCF7, 48 h, read-out: GI; method in brief: as §1
[2] = Growth inhibition of human PC3 cells at 10 uM after 48 hrs by SRB method; settings: PC-3, 48 h, read-out: GI; method in brief: as §1
[3] = Growth inhibition of human UO31 cells at 10 uM after 48 hrs by SRB method; settings: UO-31, 48 h, read-out: GI
Method in brief: (§2)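 NCI 56-line screen, single-dose primary assay at 10^-5 M. Cells grown in RPMI 1640 with 5% FBS and 2 mM L-glutamine, plated at 5000–40,000 cells/well and held 24 h at 37 °C, 5% CO2 before drug addition. Compound was given from DMSO stock, exposure 48 h, then TCA fixation and SRB staining with absorbance at 515 nm. % growth is taken relative to time-zero and untreated controls.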

[4] = Growth inhibition of human TK10 cells at 10 uM after 48 hrs by SRB method; settings: TK-10, 48 h, read-out: GI; method in brief: as §2
SN12C = assay: Growth inhibition of human SN12C cells at 10 uM after 48 hrs by SRB method; settings: read-out: GI; method in brief: as §1
ACHN = assay: Growth inhibition of human ACHN cells at 10 uM after 48 hrs by SRB method; settings: read-out: GI; method in brief: as §1
A498 = assay: Growth inhibition of human A498 cells at 10 uM after 48 hrs by SRB method; settings: A498, 48 h, read-out: GI; method in brief: as §1
NCI/ADR-RES = assay: Growth inhibition of human NCI/ADR-RES cells at 10 uM after 48 hrs by SRB method; settings: read-out: GI; method in brief: as §1
[5] = Growth inhibition of human OVCAR8 cells at 10 uM after 48 hrs by SRB method; settings: OVCAR-8, 48 h, read-out: GI; method in brief: as §1
[6] = Growth inhibition of human UACC62 cells at 10 uM after 48 hrs by SRB method; settings: UACC-62, 48 h, read-out: GI; method in brief: as §2
[7] = Growth inhibition of human UACC257 cells at 10 uM after 48 hrs by SRB method; settings: UACC-257, 48 h, read-out: GI; method in brief: as §2
SK-MEL-5 = assay: Growth inhibition of human SK-MEL-5 cells at 10 uM after 48 hrs by SRB method; settings: SK-MEL-5, 48 h, read-out: GI; method in brief: as §1
SK-MEL-2 = assay: Growth inhibition of human SK-MEL-2 cells at 10 uM after 48 hrs by SRB method; settings: SK-MEL-2, 48 h, read-out: GI; method in brief: as §1
M14 = assay: Growth inhibition of human M14 cells at 10 uM after 48 hrs by SRB method; settings: M14, 48 h, read-out: GI; method in brief: as §1
HT-29 = assay: Growth inhibition of human HT-29 cells at 10 uM after 48 hrs by SRB method; settings: HT-29, 48 h, read-out: GI; method in brief: as §1
[8] = Growth inhibition of human HCT15 cells at 10 uM after 48 hrs by SRB method; settings: HCT-15, 48 h, read-out: GI; method in brief: as §1
[9] = Growth inhibition of human HCT116 cells at 10 uM after 48 hrs by SRB method; settings: HCT-116, 48 h, read-out: GI; method in brief: as §1
[10] = Growth inhibition of human COLO205 cells at 10 uM after 48 hrs by SRB method; settings: COLO 205, 48 h, read-out: GI; method in brief: as §1
NCI-H522 = assay: Growth inhibition of human NCI-H522 cells at 10 uM after 48 hrs by SRB method; settings: NCI-H522, 48 h, read-out: GI; method in brief: as §1
NCI-H460 = assay: Growth inhibition of human NCI-H460 cells at 10 uM after 48 hrs by SRB method; settings: NCI-H460, 48 h, read-out: GI; method in brief: as §1
NCI-H226 = assay: Growth inhibition of human NCI-H226 cells at 10 uM after 48 hrs by SRB method; settings: NCI-H226, 48 h, read-out: GI; method in brief: as §1
[11] = Growth inhibition of human HOP92 cells at 10 uM after 48 hrs by SRB method; settings: HOP-92, 48 h, read-out: GI; method in brief: as §1
A549 = assay: Growth inhibition of human A549 cells at 10 uM after 48 hrs by SRB method; settings: A549, 48 h, read-out: GI; method in brief: as §1
SR = assay: Growth inhibition of human SR cells at 10 uM after 48 hrs by SRB method; settings: read-out: GI; method in brief: as §1
[12] = Growth inhibition of human […] cells at 10 uM after 48 hrs by SRB method; settings: read-out: GI; method in brief: as §1
[13] = Growth inhibition of human MOLT4 cells at 10 uM after 48 hrs by SRB method; settings: MOLT-4, 48 h, read-out: GI; method in brief: as §1
K562 = assay: Growth inhibition of human K562 cells at 10 uM after 48 hrs by SRB method; settings: K562, 48 h, read-out: GI; method in brief: as §1
[14] = Growth inhibition of human HL-60(TB) cells at 10 uM after 48 hrs by SRB method; settings: HL-60, 48 h, read-out: GI
Method in brief: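 NCI single-dose primary screen at 10^-5 M, 48 h exposure. Cells grown in RPMI 1640 with 5% FBS and 2 mM L-glutamine. Suspension cells fixed in situ with TCA (final 16%), stained with SRB, absorbance read at 515 nm. Percent growth inhibition calculated against time-zero and untreated control plates.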

CCRF-CEM = assay: Growth inhibition of human CCRF-CEM cells at 10 uM after 48 hrs by SRB method; settings: read-out: GI; method in brief: as §1
T47D = assay: Growth inhibition of human T47D cells at 10 uM after 48 hrs by SRB method; settings: read-out: GI; method in brief: as §2
MDA-MB-468 = assay: Growth inhibition of human MDA-MB-468 cells at 10 uM after 48 hrs by SRB method; settings: MDA-MB-468, 48 h, read-out: GI; method in brief: as §1
MDA-MB-231 = assay: Growth inhibition of human MDA-MB-231 cells at 10 uM after 48 hrs by SRB method; settings: MDA-MB-231, 48 h, read-out: GI; method in brief: as §1
[15] = Growth inhibition of human Caki1 cells at 10 uM after 48 hrs by SRB method; settings: CAKI-1, 48 h, read-out: GI; method in brief: as §1
786-0 = assay: Growth inhibition of human 786-0 cells at 10 uM after 48 hrs by SRB method; settings: 786-0, 48 h, read-out: GI; method in brief: as §1
[16] = Growth inhibition of human SF268 cells at 10 uM after 48 hrs by SRB method; settings: SF-268, 48 h, read-out: GI; method in brief: as §1
KM12 = assay: Growth inhibition of human KM12 cells at 10 uM after 48 hrs by SRB method; settings: KM12, 48 h, read-out: GI; method in brief: as §1
[17] = Growth inhibition of human OVCAR4 cells at 10 uM after 48 hrs by SRB method; settings: OVCAR-4, 48 h, read-out: GI; method in brief: as §1
[18] = Growth inhibition of human OVCAR3 cells at 10 uM after 48 hrs by SRB method; settings: OVCAR-3, 48 h, read-out: GI; method in brief: as §1
MDA-MB-435 = assay: Growth inhibition of human MDA-MB-435 cells at 10 uM after 48 hrs by SRB method; settings: MDA-MB-435, 48 h, read-out: GI; method in brief: as §1
[19] = Growth inhibition of human SF295 cells at 10 uM after 48 hrs by SRB method; settings: SF-295, 48 h, read-out: GI; method in brief: as §1

| Structure (SMILES) | inhibition of growth at 10 µM [2] | inhibition of growth at 10 µM [3] | inhibition of growth at 10 µM [4] | inhibition of growth at 10 µM (A498) | inhibition of growth at 10 µM [5] | inhibition of growth at 10 µM [6] | inhibition of growth at 10 µM (SK-MEL-5) | inhibition of growth at 10 µM (HT-29) | inhibition of growth at 10 µM [10] | inhibition of growth at 10 µM (NCI-H522) | inhibition of growth at 10 µM [11] | inhibition of growth at 10 µM (A549) | inhibition of growth at 10 µM (SR) | inhibition of growth at 10 µM [12] | inhibition of growth at 10 µM [13] | inhibition of growth at 10 µM (K562) | inhibition of growth at 10 µM [14] | inhibition of growth at 10 µM (CCRF-CEM) | inhibition of growth at 10 µM (T47D) | inhibition of growth at 10 µM (MDA-MB-468) | also measured |
| --- | --- | --- | --- | --- | --- | --- | --- | --- | --- | --- | --- | --- | --- | --- | --- | --- | --- | --- | --- | --- | --- |
| O=C(CN1CCN(c2nnc(-c3ccccc3)c3ccccc23)CC1)Nc1nc(-c2ccccc2)cs1 | 62% | 90% | 30% | 54% | 44% | 44% | 77% | 34% | 54% | 58% | 47% | 48% | 57% | 56% | 70% | 50% | 50% | 53% | 85% | 59% | inhibition of growth at 10 µM [1]: 40%; inhibition of growth at 10 µM (MCF7): 53%; inhibition of growth at 10 µM (SN12C): 32%; inhibition of growth at 10 µM (ACHN): 31%; inhibition of growth at 10 µM (NCI/ADR-RES): 45%; inhibition of growth at 10 µM [7]: 48%; inhibition of growth at 10 µM (SK-MEL-2): 40%; inhibition of growth at 10 µM (M14): 44%; inhibition of growth at 10 µM [8]: 51%; inhibition of growth at 10 µM [9]: 38%; inhibition of growth at 10 µM (NCI-H460): 45%; inhibition of growth at 10 µM (NCI-H226): 38%; inhibition of growth at 10 µM (MDA-MB-231): 38% |
| CCOC(=O)c1sc(NC(=O)CN2CCN(c3nnc(-c4ccccc4)c4ccccc34)CC2)nc1C | 57% | 46% | 36% | 37% | 33% | 34% | 33% | 50% | 34% | 64% | 38% | 33% | 64% | 53% | 59% | 34% | 43% | 34% | 68% | 49% | inhibition of growth at 10 µM [1]: 33%; inhibition of growth at 10 µM [15]: 35%; inhibition of growth at 10 µM (786-0): 31%; inhibition of growth at 10 µM (M14): 32%; inhibition of growth at 10 µM [16]: 32%; inhibition of growth at 10 µM (KM12): 30%; inhibition of growth at 10 µM [8]: 44%; inhibition of growth at 10 µM (MDA-MB-231): 49% |
| O=C(CN1CCN(c2nnc(-c3ccccc3)c3ccccc23)CC1)Nc1nc(-c2ccc(Cl)cc2)cs1 | 56% | 50% | 41% | 52% | 37% | 36% | 56% | 32% | 32% | 47% | 31% | 45% | 53% | 58% | 64% | 60% | 45% | 38% | 65% | 66% | inhibition of growth at 10 µM (MCF7): 44%; inhibition of growth at 10 µM (SN12C): 30%; inhibition of growth at 10 µM [15]: 41%; inhibition of growth at 10 µM (786-0): 30%; inhibition of growth at 10 µM (NCI/ADR-RES): 39%; inhibition of growth at 10 µM [17]: 30%; inhibition of growth at 10 µM [18]: 31%; inhibition of growth at 10 µM [7]: 45%; inhibition of growth at 10 µM (SK-MEL-2): 31%; inhibition of growth at 10 µM (MDA-MB-435): 31%; inhibition of growth at 10 µM [19]: 38%; inhibition of growth at 10 µM [16]: 32%; inhibition of growth at 10 µM [9]: 38%; inhibition of growth at 10 µM (NCI-H226): 31% |
